Screens (PubChem BioAssay)
A selection: hits, their analogues and other compounds. The true share with any hit is near 1.2%.
CR mimetic SO: caloric restriction mimetics inhibiting age-related superoxide in yeast; S. cerevisiae aged cells, superoxide DHE fluorescence; hits give low values; superoxide response (% of plate mean), % at 10 µM; hit rate 0.18% among 330,000; AID 2690;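 active = superoxide response under a set limit, about three screen SD below normal, cut at about 65% in these data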;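 note: yeast aged for seven days with compound at 30 °C before DHE staining; 100% = average MFI of all compound-treated wells on the plate with controls excluded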
ARFGAP1 inh: rat ARFGAP1 inhibition; Q62848; Arfgap1-stimulated ARF1 GTP hydrolysis, GDP FP detection; inhibition, % at 16.5 µM; hit rate 0.26% among 360,000; AID 651572;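 active = inhibition above a per-plate limit, mean inhibition of low control wells plus 3 SD, cut at about 25% in these data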;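 note: 0% = DMSO wells with enzyme and 100% = wells lacking Arfgap1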
Target sequence (Q62848 1-136 limits assumed): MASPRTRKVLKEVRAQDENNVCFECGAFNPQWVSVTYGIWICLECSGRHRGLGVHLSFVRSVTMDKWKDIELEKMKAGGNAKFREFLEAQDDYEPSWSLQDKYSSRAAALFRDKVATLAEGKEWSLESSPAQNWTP
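Material: truncated rat Arfgap1 GAP domain; Incubation: compound-enzyme preincubation 20 min, reaction 120 min, detection 60 min, 25 °C; Read-out: percent inhibition of Arfgap1-stimulated GTP hydrolysis; Technique: FP, GDP Alexa 633 tracer displaced from anti-GDP antibody, 620/688 nm; Controls: No-Arfgap1 wells (100%) versus DMSO full-reaction wells (0%); Replication: single well per compound.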
LANA-H2A inh: blocks KSHV LANA binding to histone H2A/H2B; cell-free LANA-H2A/H2B peptide, fluorescence polarization; hit rate 0.6% among 320,000; Q9QR71; inhibition, % (concentration not given with the values); in the data active = inhibition mostly above about 10%, no sharp cut-off; inactive = mostly below about 6.7%
procasp7 counter: activates human procaspase-7, counter-screen for procaspase-3 activators; recombinant procaspase-7, Ac-DEVD-pNA absorbance 405 nm; D23A/D198A/D206A triple mutant, cannot self-cleave; scale: DMSO 0, 5 µM enzyme 100; activation, % at 8.5 µM; hit rate 0.093% among 330,000; P55210;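 active = percent activation above the screen-wide mean plus 3 SD, cut at about 25% in these data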
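System: Uncleavable procaspase-7 mutant enzyme; Amount: 2 µM procaspase-7 mutant as dispensed; Schedule: 1 h compound preincubation, 2 h substrate cleavage, 25 °C; Measured by: 405 nm absorbance of p-nitroaniline; Evaluation: percent activation from buffer-corrected 0–120 min absorbance change; Control set: low DMSO alone, high DMSO plus 5 µM PC-7.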
procasp3 activ: procaspase-3 (human) activation; AID 463141; hit rate 0.11% among 330,000; P42574; recombinant procaspase-3 D3A, Ac-DEVD-pNA absorbance 405 nm; activation, % at 8.5 µM;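 active = activation above the mean of all tested compounds plus 3 SD, cut at about 21% in these data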;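 note: 0% = DMSO alone and 100% = DMSO wells spiked with extra 5 µM PC-3 D3A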
Target sequence (P42574 whole entry D9A/D28A/D175A): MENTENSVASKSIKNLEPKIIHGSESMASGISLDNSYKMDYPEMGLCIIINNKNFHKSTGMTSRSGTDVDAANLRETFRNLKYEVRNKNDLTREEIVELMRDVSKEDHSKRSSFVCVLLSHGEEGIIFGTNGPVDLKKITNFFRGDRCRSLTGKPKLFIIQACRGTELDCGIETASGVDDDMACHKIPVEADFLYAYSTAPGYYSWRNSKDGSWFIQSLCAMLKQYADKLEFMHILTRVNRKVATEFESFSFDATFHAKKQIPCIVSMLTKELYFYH
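Technique: 405 nm absorbance of p-nitroaniline, reads at 0 and 120 min; Test system: Procaspase-3 D3A mutant; Incubation: 1 h enzyme-compound preincubation, then 2 h substrate reaction, 25 °C; Repeats: singlicate, each compound tested once; Benchmarks: low control DMSO wells, high control DMSO plus 5 µM PC-3 D3A.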
ASAP1 inh: ASAP1 ArfGAP inhibition; Q9ULH1; ASAP1-stimulated ARF1 GTP hydrolysis, GDP FP detection; inhibition, % at 16.5 µM; hit rate 0.19% among 360,000; in the data active = inhibition above about 25%;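 note: 0% = vehicle with enzyme and substrate and 100% = no enzyme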
Starred values were filed as active, the others as inactive; nt = no result shown; + = active, no number; ! = a repeat was not active.

SMILES | CR mimetic SO | ARFGAP1 inh | LANA-H2A inh | procasp7 counter | procasp3 activ | ASAP1 inh
COC(=O)C1=C(C)N(C)C(=NCc2ccc(OC)cc2)NC1c1cccc(C(F)(F)F)c1 (stereo not drawn) | nt | 5 | nt | nt | nt | -1
O=C(CSc1nc(CCC2CCCC2)nc2ccccc12)NCc1ccc2c(c1)OCO2 | 92 | -13 | 15* | 7 | 8 | -4
Cc1ccsc1C(=O)Nc1ccc(O)c(-c2nc3ccccc3s2)c1 | 104 | 3 | 4 | 9 | 10 | -6
O=S(=O)(O)Sc1ccccc1 | nt | -4 | nt | nt | nt | -2
CN1C(C(=O)Nc2ccccn2)=C(O)c2sccc2S1(=O)=O | 107 | -1 | 39*! | 4 | 5 | 2
CC(=O)Nc1ccc(NC(=O)C2CCN(S(C)(=O)=O)CC2)cc1 | nt | 1 | nt | nt | nt | -8
Cc1ccccc1/C=C1\Oc2ccccc2C1=O | 117 | -6 | 57* | 11 | 4 | -5
Cc1ccc(NC2CCCN(C(=O)CSc3ccncc3)C2)cc1C (stereo not drawn) | 95 | -2 | -9 | nt | nt | 18
Cc1ccc(/C=N/N2C(=S)SC(C)(C)C2N(O)C(=O)Nc2ccc([N+](=O)[O-])cc2)cc1 (stereo not drawn) | 106 | -9 | -4 | 13 | 4 | 5
CC(=O)Nc1ccc(NC(=O)CSc2nnc(-c3ccco3)o2)cc1 | 100 | 4 | 20* | 4 | -1 | -10
Cc1n[nH]c(C)c1N1C(=O)c2cccc3c(N4CCCCCC4)ccc(c23)C1=O | 92 | -11 | 65* | -4 | -5 | -1
NS(=O)(=O)c1ccc(N2CCOCC2)c(C(=O)NCCCSc2ccccc2)c1 | 103 | -1 | -3 | 1 | 1 | -4
O=C(NCCCN1CCOCC1)C(Sc1ccccc1)c1ccccc1 (stereo not drawn) | 109 | 5 | 53* | 7 | -1 | -8
COc1ccc(NC(=O)N(C)C[C@H]2OCCCC[C@H](C)Oc3ccc(NS(=O)(=O)c4cn(C)cn4)cc3C(=O)N([C@H](C)CO)C[C@@H]2C)cc1 | nt | -12 | nt | nt | nt | 8
COc1ccc2c3c(cccc13)OC2=O | 102 | -17 | 5 | 13 | 4 | 1
CC1CC(C)CN(CCCNC(=O)C2CCC(=O)N2C2CCCC2)C1 (stereo not drawn) | 87 | 32* | -2 | 7 | -5 | -9
COc1cc(OC)cc(-c2cc3ccccc3c(=O)o2)c1 | 97 | 10 | 70* | -2 | 5 | -5
COc1cccc(/C=C2\SC(=S)N(CC(=O)N(C)C3CCS(=O)(=O)C3)C2=O)c1 (stereo not drawn) | 91 | 10 | -2 | -15 | -8 | -5
COc1cc(/C=C2\SC(=Nc3cccnc3)NC2=O)cc(OC)c1OC | 103 | -8 | 27* | -12 | -6 | -12
O=C(c1cc[n+]([O-])cc1)N1CCCC(N2CCN(c3cccc(C(F)(F)F)c3)CC2)C1 (stereo not drawn) | 96 | 10 | 21* | 10 | 5 | 8
C=CCNc1c2c(nc3nnnn13)CCCC2 | 83 | 5 | nt | 3 | 0 | 0
COC(=O)c1cc(NC(=O)CC2C(=O)NCCN2C(=O)c2ccccc2)cc(C(=O)OC)c1 (stereo not drawn) | 94 | 1 | -3 | 0 | 0 | -9
CC(C)=NOC(=O)c1ccc(-c2ccccc2)cc1 | 141 | -16 | -4 | 0 | 1 | -3
NC(=O)c1nn(CC(=O)Nc2cccc(S(=O)(=O)N3CCCCCC3)c2)c(=O)c2ccccc12 | 118 | 10 | + | -13 | -4 | -12
COC(=O)[C@@H](Cc1ccccc1)NC(=O)[C@H]1O[C@@H](n2cnc3c(=O)[nH]c(N)nc32)[C@H](O)[C@@H]1O | nt | -1 | nt | nt | nt | 14
O=C1CC(=O)Nc2cc(S(=O)(=O)N3CCOc4ccc(Cl)cc43)ccc2N1 | 85 | 1 | 31* | 2 | 10 | -2
CCc1cc(C(=O)N2CCN(S(=O)(=O)c3ccccc3F)CC2)sc1C | 125 | 7 | + | 4 | 5 | 9
